Laboratory results from ChEMBL document CHEMBL3244092, “Synthesis of episilon-rhodomycinone glycosides” (1977).
The source made the active and inactive calls. The calls are words filed in the database; no cut-off is given here.

system: P388; test: Antitumor activity against mouse P388 cells allografted in CDF mouse assessed as tumor growth inhibition at 64 mg/kg/day relative to control; assay type: functional
Method in brief: (§1)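 P388 lymphatic leukemia carried in CDF mice, with compound given as a daily dose in mg/kg/day. Activity was read out as T/C, treated versus control. Route, vehicle and schedule length are not given.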

Row | Structure (SMILES) | T/C [%]
1 | CC[C@@]1(O)C[C@H](O[C@H]2C[C@H](OC(C)=O)[C@H](OC(C)=O)CO2)c2c(O)c3c(c(O)c2[C@H]1C(=O)OC)C(=O)c1cccc(O)c1C3=O | 125

system: Bacillus subtilis; test: Antibacterial activity against Bacillus subtilis; assay type: functional, organism-based

Row | Structure (SMILES) | Activity
2 | CC[C@@]1(O)C[C@H](O[C@H]2C[C@H](OC(C)=O)[C@H](OC(C)=O)CO2)c2c(O)c3c(c(O)c2[C@H]1C(=O)OC)C(=O)c1cccc(O)c1C3=O | Active

system: P388; test: Antitumor activity against mouse P388 cells allografted in CDF mouse assessed as tumor growth inhibition at 13 mg/kg/day relative to control; assay type: functional; method in brief: as §1

Row | Structure (SMILES) | T/C [%]
3 | CC[C@@]1(O)C[C@H](O[C@H]2C[C@H](O)[C@H](O)CO2)c2c(O)c3c(c(O)c2[C@H]1C(=O)OC)C(=O)c1cccc(O)c1C3=O | 115

system: Enterobacteria phage lambda; test: Induction of lambda phage production in streptomycin-dependent lysogenic Escherichia coli W1709(lambda) assessed as ratio of plaques in treated culture to control; assay type: functional

Row | Structure (SMILES) | Activity
4 | CC[C@@]1(O)C[C@H](O[C@@H]2OC[C@H](O)[C@H](O)[C@H]2O)c2c(O)c3c(c(O)c2[C@H]1C(=O)OC)C(=O)c1cccc(O)c1C3=O | inactive
5 | CC[C@@]1(O)C[C@H](O[C@@H]2OC[C@@H](OC(C)=O)[C@@H](OC(C)=O)[C@@H]2OC(C)=O)c2c(O)c3c(c(O)c2[C@H]1C(=O)OC)C(=O)c1cccc(O)c1C3=O | inactive
6 | CC[C@@]1(O)C[C@H](O[C@@H]2O[C@H](COC(=O)c3ccccc3)[C@@H](OC(=O)c3ccccc3)[C@H]2OC(=O)c2ccccc2)c2c(O)c3c(c(O)c2[C@H]1C(=O)OC)C(=O)c1cccc(O)c1C3=O | inactive
7 | CC[C@@]1(O)C[C@H](O[C@@H]2O[C@H](COC(=O)c3ccc([N+](=O)[O-])cc3)[C@H](OC(=O)c3ccc([N+](=O)[O-])cc3)[C@H]2OC(=O)c2ccc([N+](=O)[O-])cc2)c2c(O)c3c(c(O)c2[C@H]1C(=O)OC)C(=O)c1cccc(O)c1C3=O | inactive
8 | CC[C@@]1(O)C[C@H](O[C@H]2C[C@H](OC(=O)c3ccc([N+](=O)[O-])cc3)[C@@H](COC(=O)c3ccc([N+](=O)[O-])cc3)O2)c2c(O)c3c(c(O)c2[C@H]1C(=O)OC)C(=O)c1cccc(O)c1C3=O | inactive
9 | CC[C@@]1(O)C[C@H](O[C@@H]2O[C@@H](C)[C@H](OC(C)=O)[C@@H](OC(C)=O)[C@H]2OC(C)=O)c2c(O)c3c(c(O)c2[C@H]1C(=O)OC)C(=O)c1cccc(O)c1C3=O | inactive
10 | CC[C@@]1(O)C[C@H](O[C@@H]2OC[C@@H](OC(C)=O)[C@H](OC(C)=O)[C@H]2OC(C)=O)c2c(O)c3c(c(O)c2[C@H]1C(=O)OC)C(=O)c1cccc(O)c1C3=O | inactive
11 | CC[C@@]1(O)C[C@H](O[C@@H]2O[C@@H](CO)[C@@H](O)[C@H]2O)c2c(O)c3c(c(O)c2[C@H]1C(=O)OC)C(=O)c1cccc(O)c1C3=O | inactive
12 | CC[C@@]1(O)C[C@H](O[C@H]2C[C@H](O)[C@H](O)CO2)c2c(O)c3c(c(O)c2[C@H]1C(=O)OC)C(=O)c1cccc(O)c1C3=O | inactive
13 | CC[C@@]1(O)C[C@H](O[C@@H]2O[C@H](COC(C)=O)[C@@H](OC(C)=O)[C@H](OC(C)=O)[C@H]2OC(C)=O)c2c(O)c3c(c(O)c2[C@H]1C(=O)OC)C(=O)c1cccc(O)c1C3=O | inactive
14 | CC[C@@]1(O)C[C@H](O[C@H]2C[C@H](OC(C)=O)[C@@H](OC(C)=O)[C@H](C)O2)c2c(O)c3c(c(O)c2[C@H]1C(=O)OC)C(=O)c1cccc(O)c1C3=O | inactive
15 | CC[C@@]1(O)C[C@H](O[C@H]2C[C@H](O)[C@@H](O)[C@H](C)O2)c2c(O)c3c(c(O)c2[C@H]1C(=O)OC)C(=O)c1cccc(O)c1C3=O | inactive
16 | CC[C@@]1(O)C[C@H](O[C@H]2C[C@H](OC(C)=O)[C@H](OC(C)=O)[C@H](C)O2)c2c(O)c3c(c(O)c2[C@H]1C(=O)OC)C(=O)c1cccc(O)c1C3=O | inactive
17 | CC[C@@]1(O)C[C@H](O[C@H]2C[C@H](O)[C@H](O)[C@H](C)O2)c2c(O)c3c(c(O)c2[C@H]1C(=O)OC)C(=O)c1cccc(O)c1C3=O | inactive
18 | CC[C@@]1(O)C[C@H](O[C@@H]2O[C@@H](COC(=O)c3ccccc3)[C@@H](OC(=O)c3ccccc3)[C@H]2OC(=O)c2ccccc2)c2c(O)c3c(c(O)c2[C@H]1C(=O)OC)C(=O)c1cccc(O)c1C3=O | inactive
19 | CC[C@@]1(O)C[C@H](O[C@@H]2O[C@@H](C)[C@@H](OC(C)=O)[C@@H](OC(C)=O)[C@@H]2OC(C)=O)c2c(O)c3c(c(O)c2[C@H]1C(=O)OC)C(=O)c1cccc(O)c1C3=O | inactive
20 | CC[C@@]1(O)C[C@H](O[C@H]2C[C@H](OC(C)=O)[C@H](OC(C)=O)CO2)c2c(O)c3c(c(O)c2[C@H]1C(=O)OC)C(=O)c1cccc(O)c1C3=O | inactive
21 | CC[C@@]1(O)C[C@H](O[C@@H]2OC[C@@H](OC(C)=O)[C@@H](OC(C)=O)[C@H]2OC(C)=O)c2c(O)c3c(c(O)c2[C@H]1C(=O)OC)C(=O)c1cccc(O)c1C3=O | inactive
22 | CC[C@@]1(O)C[C@H](O[C@@H]2OC[C@H](OC(C)=O)[C@@H](OC(C)=O)[C@H]2OC(C)=O)c2c(O)c3c(c(O)c2[C@H]1C(=O)OC)C(=O)c1cccc(O)c1C3=O | inactive
23 | CC[C@@]1(O)C[C@H](O[C@@H]2OC[C@H](OC(C)=O)[C@H](OC(C)=O)[C@H]2OC(C)=O)c2c(O)c3c(c(O)c2[C@H]1C(=O)OC)C(=O)c1cccc(O)c1C3=O | inactive
24 | CC[C@@]1(O)C[C@H](O[C@@H]2O[C@H](CO)[C@H](O)[C@H]2O)c2c(O)c3c(c(O)c2[C@H]1C(=O)OC)C(=O)c1cccc(O)c1C3=O | inactive
25 | CC[C@@]1(O)C[C@H](O[C@@H]2O[C@@H](C)[C@@H](O)[C@@H](O)[C@@H]2O)c2c(O)c3c(c(O)c2[C@H]1C(=O)OC)C(=O)c1cccc(O)c1C3=O | inactive
26 | CC[C@@]1(O)C[C@H](O[C@@H]2O[C@H](CO)[C@@H](O)[C@H](O)[C@H]2O)c2c(O)c3c(c(O)c2[C@H]1C(=O)OC)C(=O)c1cccc(O)c1C3=O | inactive
27 | CC[C@@]1(O)C[C@H](O[C@@H]2O[C@H](CO)[C@@H](O)[C@H]2O)c2c(O)c3c(c(O)c2[C@H]1C(=O)OC)C(=O)c1cccc(O)c1C3=O | inactive
28 | CC[C@@]1(O)C[C@H](O[C@@H]2O[C@H](COCc3ccccc3)[C@@H](OCc3ccccc3)[C@@H]2OCc2ccccc2)c2c(O)c3c(c(O)c2[C@H]1C(=O)OC)C(=O)c1cccc(O)c1C3=O | inactive
29 | CC[C@@]1(O)C[C@H](O[C@H]2C[C@H](O)[C@@H](CO)O2)c2c(O)c3c(c(O)c2[C@H]1C(=O)OC)C(=O)c1cccc(O)c1C3=O | inactive

system: P388; test: Antitumor activity against mouse P388 cells allografted in CDF mouse assessed as tumor growth inhibition at 32 to 128 mg/kg/day relative to control; assay type: functional; method in brief: as §1

Row | Structure (SMILES) | T/C [%]
30 | CC[C@@]1(O)C[C@H](O[C@H]2C[C@H](OC(C)=O)[C@H](OC(C)=O)CO2)c2c(O)c3c(c(O)c2[C@H]1C(=O)OC)C(=O)c1cccc(O)c1C3=O | 110

system: P388; test: Antitumor activity against mouse P388 cells allografted in CDF mouse assessed as tumor growth inhibition at 18 mg/kg/day relative to control; assay type: functional; method in brief: as §1

Row | Structure (SMILES) | T/C [%]
31 | CC[C@@]1(O)C[C@H](O[C@H]2C[C@H](O)[C@H](O)[C@H](C)O2)c2c(O)c3c(c(O)c2[C@H]1C(=O)OC)C(=O)c1cccc(O)c1C3=O | 109
